Assay outcomes from PubChem.
Statin myotox sup: suppressors of statin myotoxicity in C2C12 myotubes, primary screen, cell-based, single point, plate reader. C2C12 myotubes + simvastatin, ATP luminescence, 48 h; scaled: DMSO 0, geranylgeraniol control 100. rescue of ATP level, % at 7.49 µM. 330,000 tested, 0.78% active;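 active means mean ATP rescue above about 67%, or every replicate alone reaching that limit, limit read from the data, passing the limit was not always enough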;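 further: myotubes were challenged with 10 µM simvastatin during compound exposure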
Cneo AK release: Cryptococcus neoformans cell lysis inducers, primary screen, AK release luminescence, single concentration; C. neoformans lysis, adenylate kinase release luminescence, 4 h; normalised: neutral wells 0, clomiphene wells 100; lysis activity, % at 15 µM; 360,000 tested, 0.2% active;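 active means mean lysis activity across replicates of at least 80%, whatever share of replicates individually reach that level; inactive means mean lysis activity below 80%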
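Material: C. neoformans cells | Amount: Yeast cell density of 5 × 10^6 cells/mL | Medium: Fresh YPD growth medium | Dosing: Single dose | Times: Static 4 h at 37 °C with compound, 1 h detection | Detection: AK luminescence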
SUMO Mot1 rescue: yeast Mot1-301 growth rescue at high temperature, primary screen, SUMOylation pathway inhibitor project, S. cerevisiae, ATP luminescence, 38.5C | S. cerevisiae Mot1-301 growth rescue; percent above DMSO median, 100 means doubled | growth rescue, % at 18.8 µM | 320,000 tested, 1% active;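 active means every valid replicate shows activation above 250% relative to neutral control wells; inactive means the rest, any valid replicate at or below 250%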;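 further: OY570 slx delta 5 strain wells were the positive control but not used for scaling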
* marks the source's active call; other numbers are inactive results; . = no result shown. The list is not random: actives were taken first. Their share in the collection is about 1.5%.

SMILES	Statin myotox sup	Cneo AK release	SUMO Mot1 rescue
COc1cccc(CNC(=O)C[C@H]2C=C[C@@H](NC(=O)C3CCC3)[C@@H](CO)O2)c1	8.2	.	.
O=C([C@H]1[C@H](CO)[C@H]2Cn3c(ccc(-c4cccnc4)c3=O)[C@@H]1N2CCC(F)(F)F)N1CCCCC1	-27.5	-0.6	.
C[C@H]1CCCCO[C@@H](CN(C)C(=O)CCCN(C)C)[C@@H](C)CN([C@@H](C)CO)C(=O)c2cc(NC(=O)Cc3ccccc3)ccc2O1	.	2.5	.
C=C(C)C1CC=C(C)/C(=N/NC(=O)c2ccc(NC(=O)CCC)cc2)C1 (configuration not stated)	4.4	-0.4	-16.7
CCS(=O)(=O)N[C@H]1CC[C@@H](CC(=O)NCc2ccccn2)O[C@H]1CO	-8.6	-15.8	.
CCOC(=O)C1CCN(Cc2ccccn2)CC1	.	.	5.6
C[C@H](CO)N1C[C@H](C)[C@H](CN(C)C(=O)c2ccncc2)OCCCC[C@H](C)Oc2ccc(NS(=O)(=O)c3ccc(F)cc3)cc2C1=O	.	-7.6	.
CCc1ccc(NC(=O)C2CCCN(S(=O)(=O)c3ccc4c(c3)CCCN4C(C)=O)C2)cc1 (configuration not stated)	11.6	1.5	-4.8
COc1ccc(-n2nnnc2SCC(=O)N2CCCc3ccccc32)cc1OC	127.7*	0.5	78.5
CCC(=O)N1[C@@H](CO)[C@@H](c2ccccc2)[C@@H]1CN(CC)C(=O)c1cccc(F)c1	-7.3	-0.6	.
Cc1cc(C(=O)Nc2ccc3c(c2)C(=O)N(C)[C@H]2CC[C@@H](CC(=O)N[C@@H](C)c4ccccc4)O[C@H]2CO3)no1	9.7	99.7*	.
COc1ccc(CN(C)C[C@H]2Oc3ccc(NS(=O)(=O)c4ccc(Cl)cc4)cc3CC(=O)N([C@H](C)CO)C[C@H]2C)cc1	62.7	2.0	.
COCCNCC(=O)NC12CC3CC(CC(C3)C1)C2	117.4*	0.6	-8.5
C[C@H](CO)N1C[C@H](C)[C@H](CN(C)C(=O)Nc2ccccc2)Oc2c(NC(=O)c3ccncc3)cccc2C1=O	7.7	1.0	.
COc1ccc(S(=O)(=O)N(C)C[C@@H]2OCCCC[C@@H](C)Oc3ccc(NS(=O)(=O)c4ccc(F)cc4)cc3C(=O)N([C@H](C)CO)C[C@H]2C)cc1	-13.3	-2.6	.
COc1cccc(NC(=O)N(C)C[C@H]2Oc3cc(C#CC4(O)CCCC4)ccc3S(=O)(=O)N([C@@H](C)CO)C[C@@H]2C)c1	-57.4	-2.9	.
Cc1ccc(NC(=S)NCCSc2ccc(Cl)cc2)cc1	.	.	22.2
Cc1sc2nc(SCC(=O)NCc3ccco3)n(Cc3ccccc3)c(=O)c2c1C	113.6*	2.3	-6.7
C[C@H](CO)N1C[C@H](C)[C@H](CN(C)Cc2ccc(Cl)c(Cl)c2)Oc2c(NS(C)(=O)=O)cccc2C1=O	18.0	2.9	.
C[C@@H]1CN([C@@H](C)CO)C(=O)c2cc(C#Cc3cccnc3)cnc2O[C@H]1CN(C)C(=O)CC1CC1	8.2	-3.0	.
CCOC(=O)c1ccccc1NS(=O)(=O)c1ccc(C)cc1	.	0.4	274.1
Nn1c(Nc2ccccc2)nc2sc3c(c2c1=O)CCCC3	.	.	4.3
Cc1noc(C)c1NC(=O)Nc1ccc2c(c1)CC(=O)N([C@H](C)CO)C[C@H](C)[C@@H](CN(C)Cc1ccc(Oc3ccccc3)cc1)O2	103.4*	-0.4	.
COc1cc(-c2noc(-c3ccccc3C(=O)NCc3ccco3)n2)cc(OC)c1OC	100.2*	-0.1	2.8
COc1c2c(nc3occc13)C(CC=C(C)C)(OC)C(O)CC2 (configuration not stated)	77.8*	-2.8	-1.5
SMILES	Statin myotox sup	Cneo AK release	SUMO Mot1 rescue
O=C(C1CC1)N1C[C@@H]2[C@H](c3ccccc31)[C@@H](CO)N2C(=O)c1cccc(F)c1	-3.9	-4.9	.
COc1ccc(S(=O)(=O)Nc2ccc3c(c2)CC(=O)N([C@@H](C)CO)C[C@H](C)[C@@H](CN(C)Cc2ccc(Cl)c(Cl)c2)O3)cc1	122.2*	-0.1	.
O=C(Nc1cccc(F)c1)N1CCCCN2[C@H](CO)[C@@H](c3ccc(C#CC4CC4)cc3)[C@H]2C1	.	2.0	.
Cc1nn(C)c(Cl)c1CN1CCN(CC(C)C)C(CCO)C1 (configuration not stated)	9.0	2.8	1.4
CO[C@H]1CN(C)C(=O)c2cc(NC(=O)Nc3ccccc3)ccc2OC[C@H](C)N(C(=O)CN(C)C)C[C@H]1C	-8.4	3.3	.
CC(C)CC#Cc1cnc2c(c1)C(=O)N([C@H](C)CO)C[C@H](C)[C@H](CN(C)C(=O)c1cccnc1)O2	2.7	81.8*	.
O=C(NC(=S)Nc1ccccc1N1CCOCC1)c1ccc([N+](=O)[O-])cc1	.	.	-2.1
C/C=C/c1cnc2c(c1)C(=O)N([C@@H](C)CO)C[C@H](C)[C@H](CN(C)S(=O)(=O)c1ccccc1)O2	26.1	-1.5	.
COCC(=O)Nc1ccc2c(c1)C(=O)N(C)C[C@@H](OC)[C@@H](C)CN(C(C)=O)[C@H](C)CO2	4.7	41.1	.
CCCCN1C(=S)SC(C)(C)C1/[N+]([O-])=C/c1cccnc1 (configuration not stated)	97.8*	0.5	14.9
CCn1c(SCC(=O)c2ccc(OC)cc2)nnc1C(C)NC(=O)c1ccc(OC)cc1 (configuration not stated)	75.6*	1.3	-14.2
O=C(O)c1ccccc1P(=O)(c1ccccc1)c1ccccc1	10.3	-1.4	232.8
COc1cccc(/C=N\NC(=O)c2cc(OCC(F)(F)F)ccc2OCC(F)(F)F)c1	124.4*	2.0	-9.1
C/C=C/c1ccc2c(c1)O[C@@H](CN(C)C(=O)CC)[C@H](C)CN([C@@H](C)CO)S2(=O)=O	-15.7	-1.4	.
O=C(Nc1ccccc1C(F)(F)F)N1CCC(n2c(=O)[nH]c3ccccc32)CC1	12.4	.	6.3
C[C@@H]1CN([C@H](C)CO)C(=O)c2cc(NC(=O)Nc3ccc4c(c3)OCO4)ccc2O[C@@H](C)CCCCO[C@@H]1CN(C)S(=O)(=O)c1cn(C)cn1	.	0.1	.
Cc1cc(C(F)(F)F)nn1CC(=O)NCc1ccco1	3.0	0.3	-9.5
CN1C(=O)c2cc(NC(=O)Cc3cccs3)ccc2OC[C@H]2O[C@@H](CC(=O)NCc3ccc(-c4ccccc4)cc3)CC[C@H]21	72.1*	-4.9	.
CCC(C)c1ccc(-c2cc(C(=O)OCC(=O)Nc3cc(C)on3)c3ccccc3n2)cc1 (configuration not stated)	-9.0	-4.2	-13.4
CCCNC(=O)C[C@@H]1CC[C@@H]2[C@@H](COc3ccc(NC(=O)CCC)cc3C(=O)N2C)O1	-18.4	104.8*	.
Cc1ccc(O)c(NC(=O)c2cc(-c3cccs3)on2)c1	213.0*	-4.9	2.2
CCC(=O)N1[C@@H]2Cn3c(cccc3=O)[C@H]1[C@@H](C(=O)NCc1ccc(F)cc1)[C@@H]2CO	1.1	-1.0	.
